Legend:
[1] = target: Kappa-type opioid receptor (Cavia porcellus, UniProt P41144); assay: Binding affinity was measured on opioid receptor kappa 1
[2] = target: Kappa-type opioid receptor (Cavia porcellus) (UniProt P41144); assay: Antagonist activity was evaluated in the guinea pig ileum assay against Dyn A(1-13)-selective agonist of opioid receptor kappa 1; type: functional, tissue-based
[3] = target: Kappa-type opioid receptor (Cavia porcellus) (UniProt P41144); assay: Antagonist activity was evaluated in the guinea pig ileum assay against U50,488- selective agonist of opioid receptor kappa 1; type: functional, tissue-based
Summary of the method: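 Ke taken from agonist IC50 ratio in presence versus absence of antagonist; [Leu5]enkephalin dose-response on each ileum used to normalize IC50s. Three to six determinations, mean ± SEM.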

[4] = target: Delta-type opioid receptor (Mus musculus) (UniProt P32300); assay: Antagonist activity was evaluated in the mouse vas deferens assay against DPDPE which is selective agonist of Delta receptor; type: functional, tissue-based
Summary of the method: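 Mouse vas deferens, electrically evoked contractions; delta antagonism against DPDPE at fixed antagonist 30 nM to 10 µM. Ke obtained from agonist IC50 ratio with versus without antagonist; each vas preparation standardized with [Leu5]enkephalin dose-response. Means of three to six determinations ± SEM.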

[5] = target: Mu-type opioid receptor (Cavia porcellus) (UniProt P97266); assay: Antagonist activity was evaluated in the guinea pig ileum assay against TAPP-selective agonist of Mu receptor; type: functional, tissue-based
Summary of the method: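 Mu antagonism in guinea pig ileum (electrically evoked contractions) versus agonist TAPP, fixed antagonist concentrations 100 nM to 5 µM. Ke computed from shift in agonist IC50 (with/without antagonist), IC50s normalized against per-tissue [Leu5]enkephalin standard. Mean of three to six runs ± SEM.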

[6] = species: Cavia porcellus; assay: Inhibitory concentration of compound was measured in guinea pig ileum(GPI) assay; type: functional
Summary of the method: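 Isolated guinea pig ileum, measuring inhibition of electrically evoked contractions. Each preparation received a [Leu5]enkephalin dose-response curve as standard, and the IC50 values were normalized to it.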

[7] = species: Mus musculus; assay: Inhibitory concentration of compound was measured in mouse vas deferens assay; type: functional
Summary of the method: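 Mouse vas deferens bioassay, measuring inhibition of electrically evoked contractions. A [Leu5]enkephalin standard dose-response curve was run on each vas preparation, and the IC50 values were normalized accordingly.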

Kappa-type opioid receptor, sequence (P41144 whole entry): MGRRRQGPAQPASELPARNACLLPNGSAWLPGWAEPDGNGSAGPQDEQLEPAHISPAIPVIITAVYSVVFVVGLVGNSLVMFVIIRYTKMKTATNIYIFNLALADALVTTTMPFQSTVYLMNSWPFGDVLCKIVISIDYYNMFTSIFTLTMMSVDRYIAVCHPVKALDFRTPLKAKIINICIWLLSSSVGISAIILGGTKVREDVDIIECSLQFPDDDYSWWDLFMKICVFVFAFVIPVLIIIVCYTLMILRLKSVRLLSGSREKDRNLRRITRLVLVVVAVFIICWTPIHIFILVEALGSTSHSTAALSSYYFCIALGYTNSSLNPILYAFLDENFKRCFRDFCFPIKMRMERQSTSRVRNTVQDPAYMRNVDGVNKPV
Kappa-type opioid receptor (Cavia porcellus), sequence (P41144 whole entry): as above
Delta-type opioid receptor (Mus musculus), sequence (P32300 whole entry): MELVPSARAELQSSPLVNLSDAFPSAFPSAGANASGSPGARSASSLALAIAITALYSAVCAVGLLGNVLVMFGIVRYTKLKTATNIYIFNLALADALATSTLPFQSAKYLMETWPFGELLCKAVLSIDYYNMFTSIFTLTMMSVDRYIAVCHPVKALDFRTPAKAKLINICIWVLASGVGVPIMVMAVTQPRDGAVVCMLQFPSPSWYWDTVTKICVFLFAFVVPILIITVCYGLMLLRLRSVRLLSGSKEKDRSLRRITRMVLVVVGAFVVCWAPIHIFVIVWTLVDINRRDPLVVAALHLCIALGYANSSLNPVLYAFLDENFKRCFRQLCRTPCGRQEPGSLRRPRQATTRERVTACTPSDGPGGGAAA
Mu-type opioid receptor (Cavia porcellus), sequence (P97266 whole entry): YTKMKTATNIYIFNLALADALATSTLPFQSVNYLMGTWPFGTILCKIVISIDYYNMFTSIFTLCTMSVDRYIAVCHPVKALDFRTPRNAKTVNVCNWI

| SMILES | Ki [1] | IC50 [7] | also measured |
| --- | --- | --- | --- |
| CC[C@H](C)[C@H](NC(=O)[C@H](CCCN=C(N)N)NC(=O)[C@H](CCCN=C(N)N)NC(=O)[C@H](CC(C)C)NC(=O)[C@H](Cc1ccccc1)NC(=O)[C@@H](C)NC(=O)CNC(=O)[C@@H](C)Cc1c(C)cc(O)cc1C)C(=O)N[C@@H](CCCN=C(N)N)C(=O)N1CCC[C@H]1C(=O)N[C@@H](CCCCN)C(N)=O | 2.47 nM |  |  |
| CC[C@H](C)[C@H](NC(=O)[C@H](CCCNC(=N)N)NC(=O)[C@H](CCCNC(=N)N)NC(=O)[C@H](CC(C)C)NC(=O)[C@H](Cc1ccccc1)NC(=O)CNC(=O)CNC(=O)[C@@H](C)Cc1c(C)cc(O)cc1C)C(=O)N[C@@H](CCCNC(=N)N)C(=O)N1CCC[C@H]1C(=O)N[C@@H](CCCCN)C(N)=O |  |  | Ke [2]: 0.632 nM; Ke [3]: 3.92 nM; Ke [4]: 3.22 µM; Ke [5]: 925 nM |
| CC[C@H](C)[C@H](NC(=O)[C@H](CCCN=C(N)N)NC(=O)[C@H](CCCN=C(N)N)NC(=O)[C@H](CC(C)C)NC(=O)[C@H](Cc1ccccc1)NC(=O)CNC(=O)CNC(=O)[C@@H](N)Cc1ccc(O)cc1)C(=O)N[C@@H](CCCN=C(N)N)C(=O)N1CCC[C@H]1C(=O)N[C@@H](CCCCN)C(N)=O |  | 12.9 nM | IC50 [6]: 0.456 nM |
| CC[C@H](C)[C@H](NC(=O)[C@H](CCCNC(=N)N)NC(=O)[C@H](CCCNC(=N)N)NC(=O)[C@H](CC(C)C)NC(=O)[C@H](Cc1ccccc1)NC(=O)CNC(=O)CNC(=O)CCc1ccc(O)cc1)C(=O)N[C@@H](CCCNC(=N)N)C(=O)N1CCC[C@H]1C(=O)N[C@@H](CCCCN)C(N)=O | 30.7 nM | 722 nM |  |
| CC[C@H](C)[C@H](NC(=O)[C@H](CCCN=C(N)N)NC(=O)[C@H](CCCN=C(N)N)NC(=O)[C@H](CC(C)C)NC(=O)[C@H](Cc1ccccc1)NC(=O)CNC(=O)CNC(=O)[C@@H](N)Cc1c(C)cc(O)cc1C)C(=O)N[C@@H](CCCN=C(N)N)C(=O)N1CCC[C@H]1C(=O)N[C@@H](CCCCN)C(N)=O |  | 0.377 nM | IC50 [6]: 0.502 nM |
| Oc1ccc2c3c1O[C@H]1c4[nH]c5c(c4C[C@@]4(O)[C@@H](C2)N(CC2CC2)CC[C@]314)C[C@@]1(O)[C@H]2Cc3ccc(O)c4c3[C@@]1(CCN2CC1CC1)[C@H]5O4 [NORBINALTORPHIMINE] | 0.81 nM |  |  |
| CC[C@H](C)[C@H](NC(=O)[C@H](CCCNC(=N)N)NC(=O)[C@H](CCCNC(=N)N)NC(=O)[C@H](CC(C)C)NC(=O)[C@H](Cc1ccccc1)NC(=O)CNC(=O)CNC(=O)CCc1c(C)cc(O)cc1C)C(=O)N[C@@H](CCCNC(=N)N)C(=O)N1CCC[C@H]1C(=O)N[C@@H](CCCCN)C(N)=O | 3.49 nM |  |  |
| CC[C@H](C)[C@H](NC(=O)[C@H](CCCN=C(N)N)NC(=O)[C@H](CCCN=C(N)N)NC(=O)[C@H](CC(C)C)NC(=O)[C@H](Cc1ccccc1)NC(=O)[C@@H](C)NC(=O)CNC(=O)CCc1c(C)cc(O)cc1C)C(=O)N[C@@H](CCCN=C(N)N)C(=O)N1CCC[C@H]1C(=O)N[C@@H](CCCCN)C(N)=O | 3.84 nM |  |  |

From ChEMBL document CHEMBL1134588, “[2',6'-Dimethyltyrosine]dynorphin A(1-11)-NH2 analogues lacking an N-terminal amino group: potent and selective kappa opioid antagonists” (J Med Chem, 2001)
